Columns and labels:
Candida tropicalis = test: Antifungal activity against Candida tropicalis C 131 2000; assay type: functional
Outline: (§1)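 CLSI M27-A3 broth microdilution in RPMI-1640 buffered to pH 7.0 with MOPS. Inoculum 1-5 × 10^3 CFU/mL. Compound twofold dilutions from 250 to 0.24 µg/ml, final DMSO <1%. Incubated at 35 °C in a moist, dark chamber and read at 48 h. MIC is the lowest concentration giving total growth inhibition. For MFC, 5 µL from clear wells was plated in duplicate on SDA; MFC is the lowest concentration with no growth.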

SF-268 = test: Cytotoxicity against human SF268 cells assessed as cell growth after 2 days by sulforhodamine B assay; assay type: functional; settings: SF-268, 48 h
Outline: (§2)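 NCI cell lines were run by the Monks method: cells were plated with compounds from DMSO stocks and incubated 2 days at 37 °C in 5% CO2, in duplicate. Cells were fixed with cold TCA, stained with 0.4% SRB, and the bound dye was solubilized in 10 mM tris-base and read at 515 nm. The zero-day control was subtracted, and GI50 was taken from the curves.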

Cryptococcus neoformans = test: Antifungal activity against Cryptococcus neoformans ATCC 32264; assay type: functional; outline: as §1
MCF7 = test: Cytotoxicity against human MCF7 cells assessed as cell growth after 2 days by sulforhodamine B assay; assay type: functional; settings: MCF7, 48 h; outline: as §2
Aspergillus flavus = test: Antifungal activity against Aspergillus flavus ATCC 9170; assay type: functional
Outline: (§3)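 Broth microdilution per CLSI M38-A2 in RPMI-1640 with MOPS at pH 7.0. Inoculum 1-5 × 10^3 CFU/mL, with twofold compound dilutions spanning 250-0.24 µg/ml (final DMSO <1%). Plates incubated at 35 °C, moist and dark, and read when the control fungus had grown. MIC is total growth inhibition. MFC comes from subculturing clear wells in duplicate onto SDA.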

[1] = Cytotoxicity against human erythrocytes assessed as hemolysis by spectrometric analysis; assay type: cell-based, Erythrocyte
Outline: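 Human heparinized red blood cells were washed in PBS at pH 7.0 and suspended at 4% in sterile 5% glucose. Compounds from DMSO stocks were diluted in 5% glucose to final concentrations of 250 to 0.24 µg/ml and incubated with the cells at 37 °C. Released hemoglobin was read at 540 nm. HC50 is the concentration giving 50% lysis relative to the drug-free value.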

Nannizzia gypsea = test: Antifungal activity against Microsporum gypseum C 115 2000; assay type: functional
Outline: (§4)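 Dermatophytes tested by CLSI M38-A2 microdilution in MOPS-buffered RPMI-1640 at pH 7.0. Inoculum 1-5 × 10^3 CFU/mL; compounds 250 to 0.24 µg/ml in twofold steps, final DMSO <1%. Incubated at 28 °C in a moist, dark chamber and read according to control growth. MIC is the lowest concentration with complete inhibition. MFC is the lowest concentration with no growth after duplicate subculture on SDA.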

Saccharomyces cerevisiae = test: Antifungal activity against Saccharomyces cerevisiae ATCC 9763; assay type: functional; outline: as §1
Trichophyton rubrum = test: Antifungal activity against Trichophyton rubrum C 113 2000; assay type: functional; outline: as §4
NCI-H460 = test: Cytotoxicity against human H460 cells assessed as cell growth after 2 days by sulforhodamine B assay; assay type: functional; settings: NCI-H460, 48 h; outline: as §2
Aspergillus niger = test: Antifungal activity against Aspergillus niger ATCC 9029; assay type: functional; outline: as §3
[2] = system: Trichophyton mentagrophytes; test: Antifungal activity against Trichophyton mentagrophytes ATCC 9972; assay type: functional; outline: as §4
Candida albicans = test: Antifungal activity against Candida albicans ATCC 10213; assay type: functional; outline: as §1
Aspergillus fumigatus = test: Antifungal activity against Aspergillus fumigatus ATCC 26934; assay type: functional; outline: as §3

CCCCN1C(=O)C=CC1=O
15.6 µg/mL: MFC (Candida albicans)
1.95 µg/mL: MIC (Aspergillus flavus) | MFC (Saccharomyces cerevisiae) | MIC (Saccharomyces cerevisiae) | MFC (Trichophyton rubrum) | MIC (Trichophyton rubrum) | MIC [2] | MFC (Aspergillus fumigatus) | MIC (Aspergillus fumigatus)
7.81 µg/mL: MFC (Cryptococcus neoformans) | MFC (Aspergillus flavus)
> 10 µg/mL: GI50 (SF-268) | GI50 (MCF7) | GI50 (NCI-H460)
3.9 µg/mL: MFC (Candida tropicalis) | MIC (Candida tropicalis) | MIC (Cryptococcus neoformans) | MFC (Nannizzia gypsea) | MIC (Nannizzia gypsea) | MFC (Aspergillus niger) | MIC (Aspergillus niger) | MFC [2] | MIC (Candida albicans)
> 250 µg/mL: HC50 [1]

COc1cccc(N2C(=O)C=CC2=O)c1
62.5 µg/mL: MFC (Candida tropicalis) | MFC (Aspergillus flavus) | MFC (Aspergillus niger) | MFC (Candida albicans) | MFC (Aspergillus fumigatus)
7.81 µg/mL: MFC (Cryptococcus neoformans) | MFC (Nannizzia gypsea) | MFC (Saccharomyces cerevisiae)
1.95 µg/mL: MIC (Trichophyton rubrum) | MIC [2]
> 250 µg/mL: HC50 [1]
3.9 µg/mL: MIC (Cryptococcus neoformans) | MIC (Nannizzia gypsea) | MIC (Saccharomyces cerevisiae) | MFC (Trichophyton rubrum) | MFC [2]
31.2 µg/mL: MIC (Aspergillus flavus) | MIC (Aspergillus niger) | MIC (Aspergillus fumigatus)
15.6 µg/mL: MIC (Candida tropicalis) | MIC (Candida albicans)
> 10 µg/mL: GI50 (SF-268) | GI50 (MCF7) | GI50 (NCI-H460)

O=C1C=CC(=O)N1c1ccc(Cl)cc1
> 250 µg/mL: HC50 [1]
62.5 µg/mL: MIC (Aspergillus flavus) | MFC (Aspergillus niger) | MFC (Candida albicans) | MIC (Candida albicans) | MIC (Aspergillus fumigatus)
> 10 µg/mL: GI50 (SF-268) | GI50 (MCF7) | GI50 (NCI-H460)
15.6 µg/mL: MFC (Candida tropicalis)
7.81 µg/mL: MIC (Candida tropicalis) | MFC (Cryptococcus neoformans) | MFC (Nannizzia gypsea) | MFC (Saccharomyces cerevisiae) | MFC (Trichophyton rubrum) | MFC [2]
31.2 µg/mL: MIC (Aspergillus niger)
125 µg/mL: MFC (Aspergillus flavus) | MFC (Aspergillus fumigatus)
3.9 µg/mL: MIC (Cryptococcus neoformans) | MIC (Nannizzia gypsea) | MIC (Saccharomyces cerevisiae) | MIC (Trichophyton rubrum) | MIC [2]

CC1=CC(=O)N(CCc2ccccc2)C1=O
3.9 µg/mL: MIC (Nannizzia gypsea)
7.81 µg/mL: MFC (Nannizzia gypsea) | MIC (Trichophyton rubrum)
> 250 µg/mL: HC50 [1]
15.6 µg/mL: MFC (Trichophyton rubrum)
> 10 µg/mL: GI50 (SF-268) | GI50 (MCF7) | GI50 (NCI-H460)
125 µg/mL: MIC (Candida tropicalis) | MFC (Candida albicans)
31.2 µg/mL: MIC (Cryptococcus neoformans) | MIC (Saccharomyces cerevisiae) | MIC [2] | MFC (Aspergillus fumigatus) | MIC (Aspergillus fumigatus)
250 µg/mL: MFC (Candida tropicalis) | MFC (Aspergillus flavus) | MFC (Aspergillus niger)
62.5 µg/mL: MFC (Cryptococcus neoformans) | MIC (Aspergillus flavus) | MFC (Saccharomyces cerevisiae) | MIC (Aspergillus niger) | MFC [2] | MIC (Candida albicans)

O=C1C=CC(=O)N1c1ccc(I)cc1
125 µg/mL: MFC (Aspergillus flavus) | MFC (Aspergillus niger) | MFC (Aspergillus fumigatus)
62.5 µg/mL: MFC (Candida tropicalis) | MIC (Aspergillus flavus) | MIC (Aspergillus niger) | MFC (Candida albicans) | MIC (Aspergillus fumigatus)
7.81 µg/mL: MIC (Cryptococcus neoformans) | MFC (Nannizzia gypsea) | MFC (Saccharomyces cerevisiae) | MIC (Saccharomyces cerevisiae) | MFC (Trichophyton rubrum) | MFC [2]
31.2 µg/mL: MIC (Candida tropicalis) | MIC (Candida albicans)
> 250 µg/mL: HC50 [1]
> 10 µg/mL: GI50 (SF-268) | GI50 (MCF7) | GI50 (NCI-H460)
3.9 µg/mL: MIC (Nannizzia gypsea) | MIC (Trichophyton rubrum) | MIC [2]
15.6 µg/mL: MFC (Cryptococcus neoformans)

O=C1C=CC(=O)N1c1ccc(Br)cc1
15.6 µg/mL: MIC (Candida tropicalis) | MFC (Cryptococcus neoformans) | MFC (Saccharomyces cerevisiae) | MIC (Candida albicans)
31.2 µg/mL: MIC (Aspergillus flavus) | MIC (Aspergillus niger) | MFC (Candida albicans) | MIC (Aspergillus fumigatus)
3.9 µg/mL: MFC (Nannizzia gypsea) | MIC (Nannizzia gypsea) | MFC (Trichophyton rubrum) | MFC [2]
1.95 µg/mL: MIC (Trichophyton rubrum) | MIC [2]
7.81 µg/mL: MIC (Cryptococcus neoformans) | MIC (Saccharomyces cerevisiae)
62.5 µg/mL: MFC (Candida tropicalis) | MFC (Aspergillus flavus) | MFC (Aspergillus niger) | MFC (Aspergillus fumigatus)
> 250 µg/mL: HC50 [1]
> 10 µg/mL: GI50 (SF-268) | GI50 (MCF7) | GI50 (NCI-H460)

— ChEMBL document CHEMBL1772954, “Antifungal, cytotoxic and SAR studies of a series of N-alkyl, N-aryl and N-alkylphenyl-1,4-pyrrolediones and related compounds” (Bioorg Med Chem, 2011)
